ChEMBL document CHEMBL3596119, “Synthesis and biological characterization of a promising F-18 PET tracer for vesicular acetylcholine transporter” (Bioorg Med Chem, 2015)

Tests used:
Lung [1] = experiment: Biodistribution in Sprague-Dawley rat lung at 2.2 MBq/120 uL, iv after 60 mins by gamma counting; type: ADME, organism-based; settings: in vivo, 1 h
Procedure, shortened: (§1)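 Adult male SD rats, isoflurane (2-3%)/oxygen anesthesia, tail-vein injection of ~2.2 MBq/120 μL tracer in 10% ethanol in saline; euthanized under anesthesia at the stated time (n = 4 per time point). Brain dissected into regions, remainder kept for total brain; organs, blood, bone collected and weighed, gamma-counted against a standard dilution of injectate; %ID/g calculated.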

Muscle tissue [2] = experiment: Biodistribution in Sprague-Dawley rat muscle at 2.2 MBq/120 uL, iv after 60 mins by gamma counting; type: ADME, organism-based; settings: in vivo, 1 h; procedure, shortened: as §1
Spleen = experiment: Biodistribution in Sprague-Dawley rat spleen at 2.2 MBq/120 uL, iv after 60 mins by gamma counting; type: ADME, organism-based; settings: in vivo, 1 h; procedure, shortened: as §1
Kidney [3] = experiment: Biodistribution in Sprague-Dawley rat kidney at 2.2 MBq/120 uL, iv after 60 mins by gamma counting; type: ADME, organism-based; settings: in vivo, 1 h; procedure, shortened: as §1
Cerebellum = experiment: Biodistribution in Sprague-Dawley rat cerebellum at 2.2 MBq/120 uL, iv after 5 mins by gamma counting; type: ADME, organism-based; settings: in vivo; procedure, shortened: as §1
Cortex = experiment: Biodistribution in Sprague-Dawley rat cortex at 2.2 MBq/120 uL, iv after 5 mins by gamma counting; type: ADME, organism-based; settings: in vivo; procedure, shortened: as §1
Striatum [4] = experiment: Biodistribution in Sprague-Dawley rat striatum at 2.2 MBq/120 uL, iv after 5 mins by gamma counting; type: ADME, organism-based; settings: in vivo; procedure, shortened: as §1
Thalamus = experiment: Biodistribution in Sprague-Dawley rat thalamus at 2.2 MBq/120 uL, iv after 5 mins by gamma counting; type: ADME, organism-based; settings: in vivo; procedure, shortened: as §1
Striatum [5] = experiment: Biodistribution in Sprague-Dawley rat striatum at 2.2 MBq/120 uL, iv after 120 mins by gamma counting; type: ADME, organism-based; settings: in vivo, 2 h; procedure, shortened: as §1
[6] = Drug uptake in cynomolgus monkey striatum at 296 to 410 MBq administered via venous catheter after 120 mins by microPET imaging; type: ADME, Macaca fascicularis; settings: in vivo, iv, 2 h
Procedure, shortened: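 Male cynomolgus monkeys (6-8 kg) were fasted 12 h, induced with ketamine/glycopyrrolate i.m., then kept on 0.75-2.0% isoflurane at 37 °C. After a transmission scan for attenuation correction, a 2 h dynamic microPET scan was acquired. Framing was 3×1, 4×2, 3×3, 20×5 min. Striatal uptake was read as SUV from time-activity curves, with cerebellum as reference.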

Blood = experiment: Biodistribution in Sprague-Dawley rat blood at 2.2 MBq/120 uL, iv after 5 mins by gamma counting; type: ADME, organism-based; settings: in vivo; procedure, shortened: as §1
Heart = experiment: Biodistribution in Sprague-Dawley rat heart at 2.2 MBq/120 uL, iv after 5 mins by gamma counting; type: ADME, organism-based; settings: in vivo; procedure, shortened: as §1
Muscle tissue [7] = experiment: Biodistribution in Sprague-Dawley rat muscle at 2.2 MBq/120 uL, iv after 5 mins by gamma counting; type: ADME, organism-based; settings: in vivo; procedure, shortened: as §1
Pancreas [8] = experiment: Biodistribution in Sprague-Dawley rat pancreas at 2.2 MBq/120 uL, iv after 5 mins by gamma counting; type: ADME, organism-based; settings: in vivo; procedure, shortened: as §1
Kidney [9] = experiment: Biodistribution in Sprague-Dawley rat kidney at 2.2 MBq/120 uL, iv after 5 mins by gamma counting; type: ADME, organism-based; settings: in vivo; procedure, shortened: as §1
Rattus norvegicus = experiment: Biodistribution in Sprague-Dawley rat total brain at 2.2 MBq/120 uL, iv after 5 mins by gamma counting; type: ADME, organism-based; settings: in vivo
Procedure, shortened: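 Injected by tail vein in 10% ethanol in saline into adult male SD rats under 2-3% isoflurane/oxygen anesthesia. Rats were killed under anesthesia, n = 4 per time point. Total brain and other tissues were weighed and gamma-counted against a standard dilution of the injectate. Values are %ID/g.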

Lung [10] = experiment: Biodistribution in Sprague-Dawley rat lung at 2.2 MBq/120 uL, iv after 30 mins by gamma counting; type: ADME, organism-based; settings: in vivo, 0.5 h; procedure, shortened: as §1
Pancreas [11] = experiment: Biodistribution in Sprague-Dawley rat pancreas at 2.2 MBq/120 uL, iv after 30 mins by gamma counting; type: ADME, organism-based; settings: in vivo, 0.5 h; procedure, shortened: as §1
Bone = experiment: Biodistribution in Sprague-Dawley rat bone at 2.2 MBq/120 uL, iv after 30 mins by gamma counting; type: ADME, organism-based, Bone element; settings: in vivo, 0.5 h; procedure, shortened: as §1

Structure (SMILES): O=C(c1ccc(F)cc1)C1CCN(C2Cc3c(cccc3OCC[18F])CC2O)CC1 (single isomer, unassigned; (-))
- Drug uptake (Lung [1]): 0.738 % ID/g
- Drug uptake (Muscle tissue [2]): 0.253 % ID/g
- Drug uptake (Spleen): 0.505 % ID/g
- Drug uptake (Kidney [3]): 0.604 % ID/g
- Drug uptake (Cerebellum): 0.593 % ID/g
- Drug uptake (Cortex): 0.777 % ID/g
- Drug uptake (Striatum [4]): 0.782 % ID/g
- Drug uptake (Thalamus): 0.691 % ID/g
- Drug uptake (Striatum [5]): 0.761 % ID/g
- Drug uptake [6]: Not Active
- Drug uptake (Blood): 0.209 % ID/g
- Drug uptake (Heart): 0.706 % ID/g
- Drug uptake (Muscle tissue [7]): 0.171 % ID/g
- Drug uptake (Pancreas [8]): 1.202 % ID/g
- Drug uptake (Kidney [9]): 2.363 % ID/g
- Drug uptake (Rattus norvegicus): 0.684 % ID/g
- Drug uptake (Lung [10]): 0.973 % ID/g
- Drug uptake (Pancreas [11]): 1.2 % ID/g
- Drug uptake (Bone): 0.369 % ID/g
